From PubChem
MC4R barr agon: MC4R agonists recruiting beta-arrestin, primary screen, cell-based, luminescence, agonist arm of biased-ligand search; activation, % at 8.9 µM; Melanocortin receptor 4 (Homo sapiens), P32245; hit rate 0.98% among 360,000; U2OS MC4R beta-arrestin complementation; percent of melanotan II response, DMSO zero;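 active = activation above a per-plate cutoff, the mean activation of sample wells on that plate plus 3 SD, cut at about 8% in these data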
Target sequence (P32245 whole entry, looked up): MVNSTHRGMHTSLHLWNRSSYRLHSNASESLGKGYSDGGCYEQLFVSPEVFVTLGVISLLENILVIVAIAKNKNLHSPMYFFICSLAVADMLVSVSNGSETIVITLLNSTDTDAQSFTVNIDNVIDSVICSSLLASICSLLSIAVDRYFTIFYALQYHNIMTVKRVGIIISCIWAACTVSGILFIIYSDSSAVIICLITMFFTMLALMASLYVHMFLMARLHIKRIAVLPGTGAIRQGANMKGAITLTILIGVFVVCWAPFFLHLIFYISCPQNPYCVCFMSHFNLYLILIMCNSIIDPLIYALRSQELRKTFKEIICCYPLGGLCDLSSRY
MC4R antagonist: MC4R antagonists of cAMP signaling, primary screen, cell-based, TR-FRET, antagonist arm of biased-ligand search. Melanocortin receptor 4 (Homo sapiens), P32245. MC4R-expressing cells, MTII-stimulated cAMP, LANCE TR-FRET. inhibition, % at 6.5 µM. hit rate 0.48% among 360,000;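 active = inhibition above its plate's cutoff, the mean of tested wells on that plate plus 3 SD, cut at about 29% in these data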;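 note: 0% = Melanotan II alone and 100% = Melanotan II plus saturating MCL0020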
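Test system: U2OS cells stably expressing human melanocortin 4 receptor (MC4R); also added: Melanotan II challenge; compound: 6.5 µM single dose; timing: 30-min compound preincubation, 1-h Melanotan II challenge, 1-h detection, room temperature; signal: Eu-cAMP/anti-cAMP TR-FRET, emission 671 nm; repeats: one well per compound, no replicates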
MsrA inh: bovine MsrA enzyme inhibitors, primary screen, biochemical, absorbance, HTS; purified bovine MsrA, absorbance read-out; hit rate 0.75% among 360,000; Methionine sulfoxide reductase A (Bos taurus); AID 651718, 2012; inhibition, % at 15.5 µM;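 note: 0% = vehicle wells with enzyme and 100% = reference inhibitor wells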
bovine MsrA act: bovine MsrA enzyme activators, primary screen, biochemical, absorbance, HTS. activation, % at 10.6 µM. Methionine sulfoxide reductase A (Bos taurus). hit rate 0.3% among 360,000. AID 602163, 2012. purified bovine MsrA, absorbance read-out; in the data active = activation above about 7.5%;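 note: 0% = vehicle and 100% = reference activator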
MsrA conf: bovine MsrA inhibitors, retest, confirmation, biochemical, absorbance, HTS; inhibition, % at 15.5 µM; purified bovine MsrA, absorbance read-out; shares compounds with MsrA inh; hit rate 41% among 2,300;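 note: coupled to thioredoxin reductase with NADPH and selenocystamine and DMSO as substrate; 0% = vehicle only and 100% = full effect of reference inhibitor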
The depositor's hits bear a star; · = no result given. This is a sample that favours compounds with a hit; in the whole collection about 2.3% have one here. Cut-off read from the data, not from the text of the source, unless noted: active = inhibition above about 4.5%; inactive = the rest.

SMILES	MC4R barr agon	MC4R antagonist	MsrA inh	bovine MsrA act	MsrA conf
CCOC(=O)N1CCN(/C=C(\C#N)c2nc3ccccc3s2)CC1	-1	1	7.0*	-15	5.2*
COc1ccc(/C(O)=C2/C(=O)C(=O)N(CCCN3CCOCC3)C2c2ccc(Cl)cc2)cc1 (stereo unspecified)	4	0	6.8*	-3	2
Nc1ccc(-c2nc3c(Cl)cc(N)cc3[nH]2)cc1	-3	-13	5.2*	-5	4
Cc1ccc(C(=O)COC(=O)COc2ccccc2[N+](=O)[O-])s1	0	5	1	-2	·
Cc1ccc(C(NC(=O)N2CC(C)OC(C)C2)C(Cl)Cl)cc1F (stereo unspecified)	1	23	1	-2	·
Fc1cnc(N2CCOCC2)nc1N1CCc2ccccc21	1	1	8.0*	-1	3
C=CCn1c(SCC(=O)Nc2ccc(OC)cc2)nc2c([nH]c3ccccc32)c1=O	-1	-25	1	-6	·
COc1ccc(/C=N/N2C(=O)C3C4C=CC(C4)C3C2=O)cc1[N+](=O)[O-] (stereo unspecified)	-1	2	8.4*	-11	8.2*
COc1cccc(N/N=C(\C#N)S(=O)(=O)C(C)(C)C)c1	-1	-7	4.7*	-14	2
CCOC(=O)c1cc(C(=O)OCC)c(=O)[nH]c1N1CCCC1	-1	2	6.8*	-11	4
Cc1cc(C(=O)N/N=C/C=C/c2ccc([N+](=O)[O-])cc2)n[nH]1	-2	-20	7.6*	-12	7.9*
Cc1cc(N/N=C/c2ccc(O)cc2O)nc(-n2nc(C)cc2C)n1	-3	-26	4.8*	-10	4
CSC(=Cc1ccc(C(=O)c2ccc(C)cc2)n1C)S(C)=O (stereo unspecified)	·	·	5.0*	·	3
CCc1ccccc1N1CC23C=CC(O2)C(C(=O)OCC(C)C)C3C1=O (stereo unspecified)	0	6	0	0	·
CC(C)CCN1C(=O)c2ccc(C(=O)Nc3cc(C(=O)O)cc(C(=O)O)c3)cc2C1=O	-2	2	1	-3	·
CCOCCCNC(=O)c1ccc2nc(-c3ccc(OC)c(OC)c3)c(-c3ccc(OC)c(OC)c3)nc2c1	0	10	0	-2	·
O=C(C1=C(O)C(=O)N(CCOCCO)C1c1cccc([N+](=O)[O-])c1)c1cccs1 (stereo unspecified)	1	-5	5.0*	-8	4
O=C1C(=O)N(CCCn2ccnc2)C(c2ccc(Cl)cc2)/C1=C(\O)c1ccc2c(c1)OCCO2 (stereo unspecified)	0	6	9.1*	-5	1
CCCNC(=O)C1(C)CCN(Cc2ccc(-c3ccccn3)cc2)C1 (stereo unspecified)	1	11	0	-2	·
CCCc1nc(SCC(=O)O)c2sc(=S)n(-c3ccccc3)c2n1	-1	13	4.7*	-1	4.8*
Cc1ccccc1-c1n[nH]nc1C1=CC(=O)CC(C)(C)C1	2	6	1	-1	·
NC(=S)N/N=C/c1c[nH]c2ccccc12	-1	-6	6.5*	-1	3
Cc1ccc(C(=O)OCC(=O)NCc2ccc(Cl)cc2Cl)o1	0	8	-1	-1	·
Cc1ccc(Cc2cnc(NC(=O)c3ccco3)s2)cc1	2	3	0	-4	·
Oc1ccc(/C=N/NC(=S)Nc2cccnc2)c(O)c1	-2	0	7.0*	-5	5.2*
SMILES	MC4R barr agon	MC4R antagonist	MsrA inh	bovine MsrA act	MsrA conf
COc1ccc(N=C2S/C(=C\c3ccc(Cl)c([N+](=O)[O-])c3)C(=O)N2CCN(C)C)cc1	-5	0	0	0	·
CCCCCCn1ccc(=N)cc1	-1	3	0	-1	·
Cc1cc2nc(-c3ccc[nH]c3=O)n(Cc3ccc(F)cc3)c2cc1C	0	10	2	-6	·
O=C(O)c1ccc(N/N=C/c2ccc(F)c(F)c2)cc1	-1	9	7.9*	-5	5.9*
COCCn1c(C(=O)N2CCCC2)cc2c1C[C@H]1CN(C(=O)c3ccccc3)[C@@](Cc3ccc(F)cc3)(C(=O)OC)[C@@H]21	·	·	0	·	·
CC(=NCc1cccc(Cl)c1)c1nc(-c2ccco2)oc1O	0	4	5.9*	-6	2
COc1cc(S(=O)(=O)N2CCOCC2)ccc1NC(=O)COC(=O)/C=C/c1cc(OC)c(OC)c(OC)c1	-2	0	1	-3	·
COc1ccc(Nc2nc(C)c(C(C)=O)s2)cc1	·	·	5.4*	-5	3
COc1cc(C)c(S(=O)(=O)n2c([N+](=O)[O-])cnc2C)cc1C	-1	0	2	-3	·
CCOc1ccc(OCC)c(NC(=O)CSc2nc3ccccc3c(=O)n2C)c1	1	7	0	-2	·
O=C1c2ccccc2C(=O)c2c1ccc(O)c2O	-4	12	1	-2	·
COc1ccc(/C=N/NC(=O)c2cc(Br)ccc2O)cc1Cn1cc(Cl)cn1	-4	5	1	-1	·
CCc1nnc(NC(=O)c2ccncc2)s1	3	-3	5.6*	-2	0
CCOc1ccccc1N1CCN(S(=O)(=O)c2cccc3nsnc23)CC1	1	9	0	1	·
O=C(CN1C(=O)S/C(=C/C=C/c2ccccc2)C1=O)Nc1ccc(C(=O)O)cc1	-2	10	5.3*	-4	5.8*
COC(=O)C1C/C(=N\NS(=O)(=O)c2ccc(C)cc2)c2sccc2C1 (stereo unspecified)	-2	17	1	-2	·
CC12CN3CC(C)(CN(C1)C3c1cc3ccccc3[nH]1)C2=O (stereo unspecified)	1	-2	2	1	·
COc1ccc(/C=N/N=C2\SC(CC(=O)O)C(=O)N2c2ccccc2)c(OC)c1 (stereo unspecified)	0	21	4.7*	-6	6.1*
COc1ccc(S(=O)(=O)N2CCC(C(=O)NCc3ccncc3)CC2)cc1OC	-1	9	-2	-3	·
CCN1CCN(C(=O)C2=CC(c3ccc(C)cc3)=NS(=O)(=O)N2C)CC1	0	-7	3	-2	·
CCOC(=O)c1ccccc1NC(=O)CN(c1ccccc1)S(=O)(=O)N(C)C	-1	11	5.6*	-2	4
CCc1ccc(S(=O)(=O)/N=C2\C=C(Nc3cccc(C(=O)O)c3)C(=O)c3ccccc32)cc1	-3	-12	52*	1	53*
BrC(/C=C\c1ccccc1)=N/Nc1nc(N2CCOCC2)nc(N2CCOCC2)n1	1	-3	6.7*	-10	4.6*
CN(C)c1ccc(/C=C/C=N/Nc2nc(N3CCOCC3)nc(N3CCOCC3)n2)cc1	-1	6	6.0*	-3	4
COc1cc(/C=N/NC(=O)c2cc(-c3ccccc3)nc3ccccc23)ccc1O	1	18	5.0*	-3	4
CC(=O)CSc1ccc(-c2nc3ccccc3[nH]2)cn1	-2	0	2	-5	·
O=C(O)c1ccc(NC2=C/C(=N/S(=O)(=O)c3ccccc3)c3ccccc3C2=O)cc1	-3	-16	65*	-2	63*
